Measurements published in ChEMBL document CHEMBL1151732, “Synthesis and anticancer activity comparison of phenylalkyl isoselenocyanates with corresponding naturally occurring and synthetic isothiocyanates” (J Med Chem, 2008).
Activity calls are given as the source filed them. No cut-off for these calls is given here.

Experiments:
[1] = tested on: UACC-903; assay: Cytotoxicity against human UACC-903 cells assessed as decrease in cell viability after 24 hrs by MTS assay relative to control; assay type: functional, cell-based; conditions: for IC50: UACC-903, 24 h
Procedure, shortened: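 UACC 903 melanoma cells, 5×10^3 per well in DMEM with 10% FBS, were exposed after 24 h to DMSO or 5, 10 or 15 μM agent for 24 h. Viability was read by MTS tetrazolium reduction to formazan and expressed as percent of DMSO control, as the mean of three independent experiments with SEM.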

[2] = tested on: UACC-903; assay: Cytotoxicity against human UACC-903 cells after 24 hrs by MTS assay; conditions: UACC-903, 24 h
[3] = tested on: UACC-903; assay: Antiproliferative activity against human UACC-903 cells assessed as BrdU incorporation after 24 hrs by ELISA relative to control; assay type: functional, cell-based
Procedure, shortened: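 UACC 903 cells, 5×10^3 per well, treated 24 h with DMSO vehicle or increasing concentrations of test agents. Proliferating cells were measured by BrdU incorporation with a BrdU ELISA kit. Values are expressed as percent of DMSO-treated cells, as the mean of three independent experiments with SEM.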

[4] = tested on: UACC-903; assay: Induction of apoptosis in human UACC-903 cells assessed as increase in caspase 3 activity after 24 hrs relative to control; assay type: functional, cell-based
Procedure, shortened: (§1)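 Apoptosis was measured in UACC 903 cells seeded at 5×10^3 per well and treated 24 h with DMSO vehicle or increasing agent concentrations. Combined caspase-3/7 activity was read with the Apo-ONE homogeneous caspase-3/7 kit and reported as fold increase over vehicle-treated cells, averaged over three independent experiments with SEM.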

[5] = tested on: UACC-903; assay: Induction of apoptosis in human UACC-903 cells assessed as increase in caspase 7 activity after 24 hrs relative to control; assay type: functional, cell-based; procedure, shortened: as §1
[6] = tested on: UACC-903; assay: Antitumor activity in human UACC-903 cells xenografted in Harlan Sprague-Dawley athymic nude mouse assessed as reduction in tumor size at 0.76 uM, ip administered three times per week; assay type: functional
Procedure, shortened: (§2)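 Female athymic nude mice aged 4–6 weeks received 5×10^6 UACC 903 cells s.c. in 0.2 ml DMEM/10% FBS above both rib cages. After six days they were randomized (5 mice/group, 2 tumors/mouse) and dosed i.p. with 0.76 μmoles (3 ppm selenium) Mon/Wed/Fri; controls received DMSO vehicle. Caliper tumor volume (mm³) and body weight were recorded thrice weekly.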

[7] = tested on: UACC-903; assay: Antitumor activity in human UACC-903 cells xenografted in Harlan Sprague-Dawley athymic nude mouse assessed as reduction in tumor size at 2.5 uM, ip administered three times per week; assay type: functional; parameters: scale not given: the % may be the effect or the level left
Procedure, shortened: (§3)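 UACC 903 xenografts: 5×10^6 cells s.c. in 0.2 ml DMEM/10% FBS at both flanks of 4–6-week-old female athymic nude mice. From day six, mice were randomized (5/group, 2 tumors each) and given 2.5 μmoles i.p. three times weekly (Mon/Wed/Fri), with DMSO vehicle controls. Tumor size (calipers, mm³) and body weight were measured thrice weekly.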

[8] = tested on: Mus musculus; assay: Toxicity in human UACC-903 cells xenografted in Harlan Sprague-Dawley athymic nude mouse assessed as effect on body weight at 2.5 uM, ip administered three times per week; assay type: organism-based; conditions: in vivo; procedure, shortened: as §3
[9] = tested on: T98G; assay: Cytotoxicity against human T98G cells after 24 hrs by MTS assay
[10] = tested on: PC-3; assay: Cytotoxicity against human PC-3 cells after 24 hrs by MTS assay; conditions: PC-3, 24 h
[11] = tested on: Caco-2; assay: Cytotoxicity against human Caco-2 cells after 24 hrs by MTS assay; conditions: Caco-2, 24 h
[12] = tested on: HT-1080; assay: Cytotoxicity against human HT1080 cells after 24 hrs by MTS assay; conditions: HT-1080, 24 h
[13] = tested on: MDA-MB-231; assay: Cytotoxicity against human MDA-MB-231 cells after 24 hrs by MTS assay; conditions: MDA-MB-231, 24 h
[14] = tested on: Mus musculus; assay: Toxicity in human UACC-903 cells xenografted in Harlan Sprague-Dawley athymic nude mouse assessed as effect on body weight at 0.76 uM, ip administered three times per week; assay type: organism-based; conditions: in vivo; procedure, shortened: as §2

Question: Which IC50 [1] does the source give for `CC(=O)NC(CSC(=[Se])NCCCCc1ccccc1)C(=O)O` (stereo not drawn) here?
Answer: 10 µM

Question: And the IC50 [2]?
Answer: 17 µM

Question: Which IC50 [1] does the source give for `CC(=O)NC(CSC(=S)NCCCCc1ccccc1)C(=O)O` (stereo not drawn) here?
Answer: 24 µM

Question: What about the IC50 [2] of the same compound?
Answer: 24 µM

Question: Which Activity [1] does the source give for `S=C=NCc1ccccc1` [BENZYL ISOTHIOCYANATE] here?
Answer: Dose-dependent effect

Question: What about the Activity [3] of the same compound?
Answer: Dose-dependent effect

Question: And the Activity [4]?
Answer: Dose-dependent effect

Question: And the Activity [5]?
Answer: Dose-dependent effect

Question: And the Activity [6]?
Answer: inactive

Question: And the Activity [7]?
Answer: 40%

Question: What about the Activity [8] of the same compound?
Answer: Non-toxic

Question: And the IC50 [9]?
Answer: > 100 µM

Question: And the IC50 [10]?
Answer: > 50 µM

Question: What about the IC50 [11] of the same compound?
Answer: 15 µM

Question: And the IC50 [12]?
Answer: > 50 µM

Question: And the IC50 [2]?
Answer: 15 µM

Question: What about the IC50 [13] of the same compound?
Answer: 42 µM

Question: With `[Se]=C=NCc1ccccc1` [BENZYLISOSELENOCYANATE] as the compound, how does the Activity [1] read?
Answer: Dose-dependent effect

Question: What about the Activity [3] of the same compound?
Answer: Dose-dependent effect

Question: What about the Activity [4] of the same compound?
Answer: Dose-dependent effect

Question: What about the Activity [5] of the same compound?
Answer: Dose-dependent effect

Question: What about the Activity [14] of the same compound?
Answer: Non-toxic

Question: What about the IC50 [9] of the same compound?
Answer: 43 µM

Question: What about the IC50 [10] of the same compound?
Answer: 24 µM

Question: And the IC50 [11]?
Answer: 13 µM

Question: And the IC50 [12]?
Answer: 13 µM

Question: What about the IC50 [2] of the same compound?
Answer: 16 µM

Question: And the IC50 [13]?
Answer: 29 µM

Question: `[Se]=C=NCCc1ccccc1` [PHENETHYLISOSELENOCYANATE] was tested. Which Activity [1] did it give?
Answer: Dose-dependent effect

Question: And the Activity [3]?
Answer: Dose-dependent effect

Question: What about the Activity [4] of the same compound?
Answer: Dose-dependent effect

Question: What about the Activity [5] of the same compound?
Answer: Dose-dependent effect

Question: What about the Activity [6] of the same compound?
Answer: 30%

Question: What about the Activity [14] of the same compound?
Answer: Non-toxic

Question: What about the IC50 [9] of the same compound?
Answer: 24 µM

Question: What about the IC50 [10] of the same compound?
Answer: 16 µM

Question: What about the IC50 [11] of the same compound?
Answer: 11 µM

Question: And the IC50 [12]?
Answer: 12 µM

Question: What about the IC50 [2] of the same compound?
Answer: 12 µM

Question: What about the IC50 [13] of the same compound?
Answer: 20 µM

Question: What does the source list for `S=C=NCCc1ccccc1` [PHENETHYLISOTHIOCYANATE]?
Answer: Activity [1]: Dose-dependent effect; Activity [3]: Dose-dependent effect; Activity [4]: Dose-dependent effect; Activity [5]: Dose-dependent effect; Activity [6]: inactive; Activity [7]: 40%; Activity [8]: Non-toxic; IC50 [9]: > 100 µM; IC50 [10]: 24 µM; IC50 [11]: 14 µM; IC50 [12]: 15 µM; IC50 [2]: 12 µM; IC50 [13]: 38 µM

Question: For `[Se]=C=NCCCCc1ccccc1` [PHENYLBUTYL ISOSELENOCYANATE], which Activity [1] is on record?
Answer: Dose-dependent effect

Question: And the Activity [3]?
Answer: Dose-dependent effect

Question: What about the Activity [4] of the same compound?
Answer: Dose-dependent effect

Question: What about the Activity [5] of the same compound?
Answer: Dose-dependent effect

Question: And the Activity [6]?
Answer: 30%

Question: And the Activity [14]?
Answer: Non-toxic

Question: What about the IC50 [9] of the same compound?
Answer: 27 µM

Question: What about the IC50 [10] of the same compound?
Answer: 19 µM

Question: What about the IC50 [11] of the same compound?
Answer: 12 µM

Question: And the IC50 [12]?
Answer: 11 µM

Question: And the IC50 [2]?
Answer: 10 µM

Question: What about the IC50 [13] of the same compound?
Answer: 21 µM

Question: With `S=C=NCCCCc1ccccc1` [PHENYLBUTYL ISOTHIOCYANATE] as the compound, how does the Activity [1] read?
Answer: Dose-dependent effect

Question: And the Activity [3]?
Answer: Dose-dependent effect

Question: And the Activity [4]?
Answer: Dose-dependent effect

Question: What about the Activity [5] of the same compound?
Answer: Dose-dependent effect

Question: And the Activity [6]?
Answer: inactive

Question: What about the Activity [7] of the same compound?
Answer: 40%

Question: And the Activity [8]?
Answer: Non-toxic

Question: What about the IC50 [9] of the same compound?
Answer: 35 µM

Question: And the IC50 [10]?
Answer: 24 µM

Question: And the IC50 [11]?
Answer: 27 µM

Question: And the IC50 [12]?
Answer: 15 µM

Question: What about the IC50 [2] of the same compound?
Answer: 16 µM

Question: What about the IC50 [13] of the same compound?
Answer: 27 µM

Question: With `[Se]=C=NCCCCCCc1ccccc1` [PHENYLHEXYL ISOSELENOCYANATE] as the compound, how does the Activity [1] read?
Answer: Dose-dependent effect

Question: What about the Activity [3] of the same compound?
Answer: Dose-dependent effect

Question: And the Activity [4]?
Answer: Dose-dependent effect

Question: What about the Activity [5] of the same compound?
Answer: Dose-dependent effect

Question: What about the Activity [6] of the same compound?
Answer: 30%

Question: What about the Activity [14] of the same compound?
Answer: Non-toxic

Question: And the IC50 [9]?
Answer: 23 µM

Question: What about the IC50 [10] of the same compound?
Answer: 14 µM

Question: And the IC50 [11]?
Answer: 10 µM

Question: What about the IC50 [12] of the same compound?
Answer: 12 µM

Question: What about the IC50 [2] of the same compound?
Answer: 10 µM

Question: What about the IC50 [13] of the same compound?
Answer: 22 µM

Question: Which results are given for `S=C=NCCCCCCc1ccccc1` [PHENYLHEXYL ISOTHIOCYANATE]?
Answer: Activity [1]: Dose-dependent effect; Activity [3]: Dose-dependent effect; Activity [4]: Dose-dependent effect; Activity [5]: Dose-dependent effect; Activity [6]: inactive; Activity [7]: 40%; Activity [8]: Non-toxic; IC50 [9]: 26 µM; IC50 [10]: 17 µM; IC50 [11]: 49 µM; IC50 [12]: 29 µM; IC50 [2]: 15 µM; IC50 [13]: 24 µM
